From publication PMC4276534 (ChemMedChem, 2014)
One block for each compound: values may come before it.

What was measured:
MrgX1 [1] = target: T1, MrgX1 (Homo sapiens, UniProt Q96LB2); assay: HTS triple addition screen for MrgX1 positive allosteric modulators; type: cell-based; details: read-out: MrgX1 EC50; HTS screen value; HEK293 cell line stably expressing MrgX1
MrgX1 [2] = target: T1, MrgX1; assay: Ca2+ imaging assay on MrgX1-expressing HEK293 cells; type: cell-based
In short: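 Ca2+ imaging in HEK293 cells expressing MrgX1, read as relative fluorescence units. Test compound was titrated alone and with a submaximal BAM8-22 level (10 nM). EC50 came from dose-response curve fitting and was not determined when Emax was <50%. Emax is given as % of a reference analogue. Three repeat experiments, mean±SEM.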

[3] = tested on: 68 GPCR's, ion channels and transporters; assay: EuroFin's Lead Profiling Screen binding assay panel; details: 10 μM
[4] = Intrinsic clearance in rat hepatic microsomes; type: in vitro ADME
[5] = Intrinsic clearance in human hepatic microsomes; type: in vitro ADME
[6] = Plasma protein binding by equilibrium dialysis, human; type: in vitro ADME; details: free fraction
[7] = Plasma protein binding by equilibrium dialysis, rat; type: in vitro ADME; details: free fraction

T1 sequence (Q96LB2 whole entry): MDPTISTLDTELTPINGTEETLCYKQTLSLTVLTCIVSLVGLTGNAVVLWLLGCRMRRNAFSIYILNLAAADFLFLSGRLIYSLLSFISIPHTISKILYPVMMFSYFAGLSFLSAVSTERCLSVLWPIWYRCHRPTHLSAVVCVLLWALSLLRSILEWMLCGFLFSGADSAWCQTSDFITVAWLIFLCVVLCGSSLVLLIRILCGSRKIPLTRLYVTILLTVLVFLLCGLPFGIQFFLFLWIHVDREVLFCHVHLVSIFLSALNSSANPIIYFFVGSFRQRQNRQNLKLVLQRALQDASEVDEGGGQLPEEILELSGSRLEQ

- EC50 (MrgX1 [1]): 96 nM
Compound: CCOc1ccccc1NC(=O)c1ccccc1NS(C)(=O)=O [SID 4258711]

Compound: CCOc1ccccc1NC(=O)c1ccccc1NS(=O)(=O)C1CC1 [4l, 2-(cyclopropanesulfonamido)-N-(2-ethoxyphenyl)benzamide]
- Activation of MrgX1 (agonistic activity) (MrgX1 [2]; in the absence of BAM8-22): does not activate MrgX1
- Effect on the EMax of BAM8-22 (MrgX1 [2]; maximum concentration of BAM8-22 used): does not affect the EMax of BAM8-22
- Emax as % of standard compound (4i) (MrgX1 [2]; normalized to the positive control (4i, 100%)): 195 ± 8%
- EC50 (MrgX1 [2]; read-out: MrgX1 EC50, Table 3, alkylsulfonamides, in presence of BAM8-22): 190 ± 60 nM
- Inhibition of radio ligand binding >50% in panel of 68 targets [3]: did not inhibit 67 of the 68 targets
- Rat CLHEP, Microsome Predicted Hepatic Clearance [4]: 65.7 mL/min/kg
- Human CLHEP, Microsome Predicted Hepatic Clearance [5]: 15.7 mL/min/kg
- Human PPB, Percent Free Compound in Plasma [6]: 0.4%
- Rat PPB, Percent Free Compound in Plasma [7]: 1.7%

- EC50 (MrgX1 [2]; EC50 of BAM8-22 on MrgX1, with ML382): 2.9 nM
- EC50 (MrgX1 [2]; EC50 of BAM8-22 on MrgX1, without ML382): 18.7 nM
Compound: H-VGRPEWWMDYQKRYG-OH [BAM8-22, reference compound]

- EC50 (MrgX1 [1]): 329 nM
Compound: CSc1ccccc1NC(=O)c1ccccc1N(C)S(C)(=O)=O [SID 4262381]
